The source made the active and inactive calls. The calls are words filed in the database; no cut-off is given here.
Key:
PC-3 [1] = test: Induction of apoptosis in human PC3 cells assessed as necrotic cells level at 2.5 uM incubated for 24 hrs by annexin V-FITC/propidium iodide dual staining based flow cytometry (reference value: 0.59%); format: functional
In short: (§1)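 PC-3 cells were grown 24 h, then treated 24 h at 2.5, 5.0 or 10 µM. Cells were trypsinised, washed twice in ice-cold PBS and stained in binding buffer with Annexin V-FITC followed by propidium iodide at room temperature in the dark. 10,000 cells per sample were run on a flow cytometer, with quadrants scored as live, early apoptotic, late apoptotic or necrotic.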

PC-3 [2] = test: Induction of apoptosis in human PC3 cells assessed as necrotic cells level at 10 uM incubated for 24 hrs by annexin V-FITC/propidium iodide dual staining based flow cytometry (reference value: 0.59%); format: functional; in short: as §1
PC-3 [3] = test: Cytotoxicity in human PC3 cells incubated for 48 hrs by MTT assay; format: functional, cell-based; conditions: PC-3, 48 h
In short: (§2)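 Cells (1 × 10^4/well) were seeded in medium with 10% FBS and left 24 h at 37 °C. Compound diluted in medium was then added, alongside a vehicle control, for 48 h. MTT (5 mg/mL stock) was added for 4 h, formazan dissolved in DMSO and absorbance read at 570 nm. IC50 taken as the concentration giving 50% inhibition.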

PC-3 [4] = test: Cell cycle arrest in human PC3 cells assessed as accumulation at G0/G1 phase at 2.10 uM incubated for 24 hrs by propidium iodide staining based flow cytometry (reference value: 106.67%); format: functional
PC-3 [5] = test: Induction of apoptosis in human PC3 cells assessed as induction of condensed nuclei formation at 2.5 to 10 uM incubated for 48 hrs by DAPI staining based fluorescence microscopy; format: functional, cell-based
In short: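 Compound-treated PC-3 cells were PBS-washed, permeabilised with 0.1% Tween 20 for 10 min and stained with 1 µM DAPI. Nuclear morphology was viewed by fluorescence microscopy at ex 359/em 461 nm, 200×.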

PC-3 [6] = test: Induction of mitochondrial membrane potential loss in human PC3 cells assessed as JC1 aggregate level at 10 uM incubated for 24 hrs by JC1 staining based flow cytometry (reference value: 76.94%); format: functional
PC-3 [7] = test: Induction of apoptosis in human PC3 cells assessed as necrotic cells level at 5 uM incubated for 24 hrs by annexin V-FITC/propidium iodide dual staining based flow cytometry (reference value: 0.59%); format: functional; in short: as §1
HCT-116 = test: Cytotoxicity in human HCT116 cells incubated for 48 hrs by MTT assay; format: functional, cell-based; conditions: HCT-116, 48 h
In short: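 Cells (1 × 10^4/well) were seeded in medium with 10% FBS and left 24 h at 37 °C. Compound diluted in medium was then added, alongside a vehicle control, for 48 h. MTT (5 mg/mL stock) was added for 4 h, formazan dissolved in DMSO and absorbance read at 570 nm.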

PC-3 [8] = test: Induction of apoptosis in human PC3 cells assessed as late apoptotic cells level at 10 uM incubated for 24 hrs by annexin V-FITC/propidium iodide dual staining based flow cytometry (reference value: 10.92%); format: functional; in short: as §1
MDA-MB-453 = test: Cytotoxicity in human MDA-MB-453 cells incubated for 48 hrs by MTT assay; format: functional, cell-based; conditions: MDA-MB-453, 48 h; in short: as §2
PC-3 [9] = test: Induction of mitochondrial membrane potential loss in human PC3 cells assessed as JC1 aggregate level at 5 uM incubated for 24 hrs by JC1 staining based flow cytometry (reference value: 76.94%); format: functional
PC-3 [10] = test: Induction of apoptosis in human PC3 cells assessed as late apoptotic cells level at 5 uM incubated for 24 hrs by annexin V-FITC/propidium iodide dual staining based flow cytometry (reference value: 10.92%); format: functional; in short: as §1
PC-3 [11] = test: Cell cycle arrest in human PC3 cells assessed as accumulation at subG1 phase at 2.5 uM incubated for 24 hrs by propidium iodide staining based flow cytometry (reference value: 1.71%); format: functional
PC-3 [12] = test: Induction of mitochondrial membrane potential loss in human PC3 cells assessed as JC1 aggregate level at 2.5 uM incubated for 24 hrs by JC1 staining based flow cytometry (reference value: 76.94%); format: functional
HCT-15 = test: Cytotoxicity in human HCT15 cells incubated for 48 hrs by MTT assay; format: functional, cell-based; conditions: HCT-15, 48 h; in short: as §2
PC-3 [13] = test: Induction of apoptosis in human PC3 cells assessed as late apoptotic cells level at 2.5 uM incubated for 24 hrs by annexin V-FITC/propidium iodide dual staining based flow cytometry (reference value: 10.92%); format: functional; in short: as §1
PC-3 [14] = test: Induction of apoptosis in human PC3 cells assessed as early apoptotic cells level at 10 uM incubated for 24 hrs by annexin V-FITC/propidium iodide dual staining based flow cytometry (reference value: 11.76%); format: functional; in short: as §1
DU-145 = test: Cytotoxicity in human DU145 cells incubated for 48 hrs by MTT assay; format: functional, cell-based; conditions: DU-145, 48 h; in short: as §2
PC-3 [15] = test: Induction of mitochondrial membrane potential loss in human PC3 cells assessed as JC1 monomer level at 10 uM incubated for 24 hrs by JC1 staining based flow cytometry (reference value: 22.8%); format: functional
PC-3 [16] = test: Cell cycle arrest in human PC3 cells assessed as accumulation at G2/M phase at 10 uM incubated for 24 hrs by propidium iodide staining based flow cytometry (reference value: […])
PC-3 [17] = test: Cell cycle arrest in human PC3 cells assessed as accumulation at S phase at 2.5 uM incubated for 24 hrs by propidium iodide staining based flow cytometry (reference value: 13.92%); format: functional
PC-3 [18] = test: Induction of morphological changes in human PC3 cells assessed as increase in nuclear shrinkage at 2.5 to 10 uM incubated for 48 hrs by phase contrast microscopy; format: functional, cell-based
In short: (§3)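 PC-3 cells at 1 × 10^5 cells/mL adhered overnight, then received compound at 2.5, 5.0 or 10.0 µM. After 48 h, morphology (viable cell number, nuclear shrinkage, detachment) was imaged by phase contrast microscopy.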

PC-3 [19] = test: Induction of cell death in human PC3 cells assessed as induction of membrane blebbing at 10 uM incubated for 48 hrs by acridine orange and ethidium bromide staining based fluorescence microscopy; format: functional
In short: (§4)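 PC-3 cells (1 × 10^6 cells/mL) were treated with compound and kept 48 h at 37 °C, 5% CO2. Acridine orange and ethidium bromide (10 µg/mL) were added in equal volumes. After 10 min, cells were imaged by fluorescence microscopy (ex 488/em 550 nm, 200×).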

PC-3 [20] = test: Cell cycle arrest in human PC3 cells assessed as accumulation at G0/G1 phase at 2.5 uM incubated for 24 hrs by propidium iodide staining based flow cytometry (reference value: 56.67%); format: functional
PC-3 [21] = test: Induction of apoptosis in human PC3 cells assessed as viable cells level at 2.5 uM incubated for 24 hrs by annexin V-FITC/propidium iodide dual staining based flow cytometry (reference value: 76.73%); format: functional; in short: as §1
PC-3 [22] = test: Induction of morphological changes in human PC3 cells assessed as increase in cell detachment at 2.5 to 10 uM incubated for 48 hrs by phase contrast microscopy; format: functional, cell-based; in short: as §3
PC-3 [23] = test: Induction of cell death in human PC3 cells assessed as induction of chromatin condensation at 10 uM incubated for 48 hrs by acridine orange and ethidium bromide staining based fluorescence microscopy; format: functional; in short: as §4
PC-3 [24] = test: Induction of apoptosis in human PC3 cells assessed as viable cells level at 5 uM incubated for 24 hrs by annexin V-FITC/propidium iodide dual staining based flow cytometry (reference value: 76.73%); format: functional; in short: as §1

COc1ccc2cc(-c3nc4ccc(F)cc4[nH]3)c3cc(OC)c(OC)cc3c2c1
Activity (PC-3 [1]): 0.21% | Activity (PC-3 [2]): 0.36% | IC50 (PC-3 [3]): 6.32 µM | Activity (PC-3 [4]): 38.61% | Activity (PC-3 [5]): Active | Activity (PC-3 [6]): 4.29% | Activity (PC-3 [7]): 0.44% | IC50 (HCT-116): > 20 µM | Activity (PC-3 [8]): 49.02% | IC50 (MDA-MB-453): 6.61 µM | Activity (PC-3 [9]): 32.38% | Activity (PC-3 [10]): 34.03% | Activity (PC-3 [11]): 3.08% | Activity (PC-3 [12]): 66.43% | IC50 (HCT-15): > 20 µM | Activity (PC-3 [13]): 24.89% | Activity (PC-3 [14]): 22.94% | IC50 (DU-145): > 20 µM | Activity (PC-3 [15]): 95.64% | Activity (PC-3 [16]): 44.16% | Activity (PC-3 [17]): 11.3% | Activity (PC-3 [18]): Active | Activity (PC-3 [19]): Active | Activity (PC-3 [20]): 55.93% | Activity (PC-3 [21]): 38.69% | Activity (PC-3 [22]): Active | Activity (PC-3 [23]): Active | Activity (PC-3 [24]): 32.12%
